From ChEMBL document CHEMBL4020842, “Discovery of N1-(4-((7-Cyclopentyl-6-(dimethylcarbamoyl)-7 H-pyrrolo[2,3- d]pyrimidin-2-yl)amino)phenyl)- N8-hydroxyoctanediamide as a Novel Inhibitor Targeting Cyclin-dependent Kinase 4/9 (CDK4/9) and Histone Deacetlyase1 (HDAC1) against Malignant Cancer” (J Med Chem, 2018)
≈ marks a conversion by molar mass, not a printed value. Calls of active or inactive are those of the source. No cut-off for these calls is given here.

Assays:
Aurora-C/INCENP = Aurora-C/INCENP (Homo sapiens, UniProt Q9NQS7+Q9UQB9); experiment: Inhibition of recombinant human N-terminal His6-tagged Aurora-C (35-end residues)/N-terminal GST-tagged INCENP (821-end residues) expressed in baculovirus infected sf21 cells using AKRRRLSSLRA substrate in presence of [gamma33P]ATP after 10 mins by scintillation counting method
Aurora-C/INCENP, sequence (Q9UQB9 whole entry): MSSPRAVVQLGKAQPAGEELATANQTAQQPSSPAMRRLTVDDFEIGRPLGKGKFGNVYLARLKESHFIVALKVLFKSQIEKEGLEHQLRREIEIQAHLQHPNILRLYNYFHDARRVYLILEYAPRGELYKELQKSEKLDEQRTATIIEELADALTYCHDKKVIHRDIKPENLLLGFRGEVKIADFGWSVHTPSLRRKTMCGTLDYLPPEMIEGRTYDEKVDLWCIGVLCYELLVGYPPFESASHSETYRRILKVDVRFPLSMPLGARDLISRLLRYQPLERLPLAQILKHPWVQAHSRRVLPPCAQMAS
Aurora-C/INCENP, sequence (Q9NQS7 whole entry): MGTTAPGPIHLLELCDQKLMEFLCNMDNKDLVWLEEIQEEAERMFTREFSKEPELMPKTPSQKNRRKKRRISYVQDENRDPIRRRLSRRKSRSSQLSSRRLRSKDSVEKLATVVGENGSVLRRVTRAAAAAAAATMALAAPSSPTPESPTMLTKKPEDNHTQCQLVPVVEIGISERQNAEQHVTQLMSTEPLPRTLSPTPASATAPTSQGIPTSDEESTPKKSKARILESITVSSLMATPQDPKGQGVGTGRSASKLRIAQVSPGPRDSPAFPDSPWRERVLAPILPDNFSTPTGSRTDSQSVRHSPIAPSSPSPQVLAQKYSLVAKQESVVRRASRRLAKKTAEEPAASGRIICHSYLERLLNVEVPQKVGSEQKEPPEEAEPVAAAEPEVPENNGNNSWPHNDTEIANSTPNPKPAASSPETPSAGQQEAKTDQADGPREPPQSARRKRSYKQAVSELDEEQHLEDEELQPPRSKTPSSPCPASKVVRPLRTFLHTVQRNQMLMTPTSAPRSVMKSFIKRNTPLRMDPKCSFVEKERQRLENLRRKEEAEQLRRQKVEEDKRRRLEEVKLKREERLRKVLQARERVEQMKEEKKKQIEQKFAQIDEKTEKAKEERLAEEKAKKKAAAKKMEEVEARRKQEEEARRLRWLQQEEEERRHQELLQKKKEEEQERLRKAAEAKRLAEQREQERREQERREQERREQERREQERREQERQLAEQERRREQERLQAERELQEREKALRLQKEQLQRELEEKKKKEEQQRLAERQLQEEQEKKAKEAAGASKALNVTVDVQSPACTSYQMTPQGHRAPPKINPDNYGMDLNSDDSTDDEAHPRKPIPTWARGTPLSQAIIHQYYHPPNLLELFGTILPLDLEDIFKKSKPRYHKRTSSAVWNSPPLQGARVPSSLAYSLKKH

MDA-MB-231 [1] = experiment: Induction of apoptosis in human MDA-MB-231 cells assessed as late apoptotic cells at 1 uM after 48 hrs by annexin V-FITC/propidium iodide staining based flow cytometry (reference value: 1.53%); format: functional
CDK4/CDK9 (Homo sapiens) = CDK4/CDK9 (Homo sapiens) (UniProt P11802+P50750); experiment: Inhibition of CDK4/CDK9 in human Hep3B cells assessed as reduction in Rb phosphorylation at Ser807/811 residues at 1 uM after 48 hrs by Western blot method; format: cell-based
CDK4/CDK9 (Homo sapiens), sequence (P11802 whole entry, looked up): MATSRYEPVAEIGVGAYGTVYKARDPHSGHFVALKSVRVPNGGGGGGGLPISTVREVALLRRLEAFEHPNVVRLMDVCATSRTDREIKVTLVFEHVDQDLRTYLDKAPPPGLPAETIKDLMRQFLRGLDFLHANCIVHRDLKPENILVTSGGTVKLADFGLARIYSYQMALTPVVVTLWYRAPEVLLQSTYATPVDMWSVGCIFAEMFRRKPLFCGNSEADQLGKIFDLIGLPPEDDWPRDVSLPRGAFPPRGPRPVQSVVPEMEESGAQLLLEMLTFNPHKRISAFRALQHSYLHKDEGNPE
CDK4/CDK9 (Homo sapiens), sequence (P50750 whole entry, looked up): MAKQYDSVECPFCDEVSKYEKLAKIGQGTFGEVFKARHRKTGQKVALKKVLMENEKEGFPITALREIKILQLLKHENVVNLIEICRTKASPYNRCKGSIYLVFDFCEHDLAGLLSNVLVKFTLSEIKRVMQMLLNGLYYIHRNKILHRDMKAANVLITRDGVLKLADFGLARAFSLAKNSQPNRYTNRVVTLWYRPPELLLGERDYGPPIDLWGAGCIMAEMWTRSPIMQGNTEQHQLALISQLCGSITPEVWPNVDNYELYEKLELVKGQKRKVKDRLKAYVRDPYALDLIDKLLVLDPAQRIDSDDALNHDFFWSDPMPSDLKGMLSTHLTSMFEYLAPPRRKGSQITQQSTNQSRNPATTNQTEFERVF

Hep 3B2 [2] = experiment: Induction of apoptosis in human Hep3B cells assessed as reduction in Bcl2 protein expression after 48 hrs by Western blot method; format: functional, cell-based
How it was run: (§1)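 Cells were treated with or without compound and control for 48 h, then lysed. Bcl-2 and cleaved caspase 3 were assessed by Western blot.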

A549 [3] = experiment: Induction of apoptosis in human A549 cells assessed as live cells at 1 uM after 48 hrs by annexin V-FITC/propidium iodide staining based flow cytometry (reference value: 92.7%); format: functional
[4] = Aqueous solubility in water at 1 mg using acid formulation sonicated for 24 hrs and incubated under unstirred condition for 24 hrs by HPLC method; format: physicochemical
CDK9/cyclin T1 = CDK9/cyclin T1 (Homo sapiens, UniProt P50750); experiment: Inhibition of recombinant human full length C-terminal 6His-tagged CDK9/Cyclin-T1 co-expressed in baculovirus infected sf21 cells using PDKtide substrate in presence of [gamma33P]ATP after 10 mins by scintillation counting method
CDK9/cyclin T1, sequence (O60563 whole entry): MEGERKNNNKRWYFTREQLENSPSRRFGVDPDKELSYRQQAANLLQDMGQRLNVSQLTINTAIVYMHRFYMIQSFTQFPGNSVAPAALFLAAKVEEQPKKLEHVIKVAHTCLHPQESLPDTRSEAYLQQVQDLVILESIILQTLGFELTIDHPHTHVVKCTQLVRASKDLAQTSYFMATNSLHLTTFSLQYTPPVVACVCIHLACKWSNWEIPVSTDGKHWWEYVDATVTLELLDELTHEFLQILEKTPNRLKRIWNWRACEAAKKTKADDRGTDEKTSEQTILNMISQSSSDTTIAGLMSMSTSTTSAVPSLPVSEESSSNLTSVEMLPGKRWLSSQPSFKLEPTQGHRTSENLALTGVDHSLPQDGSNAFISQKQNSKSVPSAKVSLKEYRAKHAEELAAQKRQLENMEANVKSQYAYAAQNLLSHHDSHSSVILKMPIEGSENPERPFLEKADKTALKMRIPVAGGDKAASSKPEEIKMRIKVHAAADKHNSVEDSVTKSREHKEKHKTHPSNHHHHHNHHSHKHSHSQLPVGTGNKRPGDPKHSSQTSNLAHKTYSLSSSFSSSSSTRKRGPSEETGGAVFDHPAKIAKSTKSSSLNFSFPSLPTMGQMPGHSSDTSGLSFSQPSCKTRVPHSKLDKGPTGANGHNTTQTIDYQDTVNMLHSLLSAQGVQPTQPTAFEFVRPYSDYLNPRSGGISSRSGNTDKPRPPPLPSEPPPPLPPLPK
CDK9/cyclin T1, sequence (P50750 whole entry): as the sequence (P50750 whole entry, looked up) above

HepG2 [5] = experiment: Induction of apoptosis in human HepG2 cells assessed as early apoptotic cells at 10 uM after 48 hrs by annexin V-FITC/propidium iodide staining based flow cytometry (reference value: 0.3%); format: functional
NCI-H460 [6] = experiment: Induction of apoptosis in human NCI-H460 cells assessed as necrotic cells at 1 uM after 48 hrs by annexin V-FITC/propidium iodide staining based flow cytometry (reference value: 1.34%); format: functional
4T1 = experiment: Antitumor activity against mouse Fluc-labeled 4T1 cells implanted in Balb/c mouse assessed as tumor growth inhibition at 130 mg/kg, po administered daily via gavage for 18 days by bioluminescence assay relative to control; format: functional; settings: 4T1, po, 432 h, read-out: TGI
Rattus norvegicus = experiment: Apparent volume of distribution at steady state in Sprague-Dawley rat at 20 mg/kg, ip administered as single dose by HPLC analysis; format: ADME, organism-based; settings: in vivo
Hep 3B2 [7] = experiment: Induction of apoptosis in human Hep3B cells assessed as live cells at 5 uM after 48 hrs by annexin V-FITC/propidium iodide staining based flow cytometry (reference value: 97.9%); format: functional
MDA-MB-231 [8] = experiment: Induction of apoptosis in human MDA-MB-231 cells assessed as necrotic cells at 10 uM after 48 hrs by annexin V-FITC/propidium iodide staining based flow cytometry (reference value: […]); format: functional
NCI-H460 [9] = experiment: Induction of apoptosis in human NCI-H460 cells assessed as necrotic cells at 5 uM after 48 hrs by annexin V-FITC/propidium iodide staining based flow cytometry (reference value: 1.34%); format: functional
[10] = AUC (0 to infinity) in Sprague-Dawley rat at 20 mg/kg, ip administered as single dose by HPLC analysis; format: ADME, organism-based; set-up: dose 20 mg/kg, time infinity, route intraperitoneal; settings: in vivo
A549 [11] = experiment: Cell cycle arrest in human A549 cells assessed as decrease in S-phase at 625 nM after 24 hrs by propidium iodide staining based flow cytometry; format: functional
How it was run: (§2)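 Cells were exposed for 24 h to a range of concentrations (625 nM, 2.5 and 10 µM), with DMSO vehicle as control. They were then stained with propidium iodide and analysed by flow cytometry to obtain the percentages of cells in G0/G1, S and G2 phases.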

Hep 3B2 [12] = experiment: Induction of apoptosis in human Hep3B cells assessed as late apoptotic cells at 5 uM after 48 hrs by annexin V-FITC/propidium iodide staining based flow cytometry (reference value: 5.25%); format: functional
Histone deacetylase 1 [13] = target: T1, Histone deacetylase 1 (Homo sapiens, UniProt Q13547); experiment: Inhibition of HDAC1 in human NCI-H460 cells assessed as increase in p53 phosphorylation at Ser15 residue at 1 to 5 uM after 48 hrs by Western blot method; format: cell-based
T1 sequence (Q13547 whole entry): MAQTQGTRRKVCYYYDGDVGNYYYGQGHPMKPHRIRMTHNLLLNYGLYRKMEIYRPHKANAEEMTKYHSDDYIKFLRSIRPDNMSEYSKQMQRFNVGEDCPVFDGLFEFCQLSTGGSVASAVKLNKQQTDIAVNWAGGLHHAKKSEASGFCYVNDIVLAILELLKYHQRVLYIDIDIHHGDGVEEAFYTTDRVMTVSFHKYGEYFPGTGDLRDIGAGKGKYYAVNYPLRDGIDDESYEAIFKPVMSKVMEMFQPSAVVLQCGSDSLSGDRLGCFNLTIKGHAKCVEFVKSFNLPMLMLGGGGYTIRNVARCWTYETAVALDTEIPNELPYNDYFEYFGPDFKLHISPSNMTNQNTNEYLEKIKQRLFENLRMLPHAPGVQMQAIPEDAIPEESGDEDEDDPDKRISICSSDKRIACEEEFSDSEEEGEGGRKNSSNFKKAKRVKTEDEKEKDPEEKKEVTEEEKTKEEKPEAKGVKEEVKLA

HepG2 [14] = experiment: Cell cycle arrest in human HepG2 cells assessed as decrease in S-phase at 625 nM after 24 hrs by propidium iodide staining based flow cytometry; format: functional; how it was run: as §2
NCI-H460 [15] = experiment: Induction of apoptosis in human NCI-H460 cells assessed as caspase-3 cleavage after 48 hrs by Western blot method; format: functional, cell-based
How it was run: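 Cells were treated with or without test agent, alongside a control, for 48h. They were then lysed and analysed by Western blot for Bcl-2 protein and cleaved caspase 3.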

MDA-MB-231 [16] = experiment: Induction of apoptosis in human MDA-MB-231 cells assessed as early apoptotic cells at 1 uM after 48 hrs by annexin V-FITC/propidium iodide staining based flow cytometry (reference value: 0.4%); format: functional
HepG2 [17] = experiment: Induction of apoptosis in human HepG2 cells assessed as live cells at 1 uM after 48 hrs by annexin V-FITC/propidium iodide staining based flow cytometry (reference value: 96.7%); format: functional
NCI-H460 [18] = experiment: Induction of apoptosis in human NCI-H460 cells assessed as early apoptotic cells at 5 uM after 48 hrs by annexin V-FITC/propidium iodide staining based flow cytometry (reference value: 0.11%); format: functional
Mus musculus = experiment: Toxicity in Balb/c mouse assessed as overt signs of toxicity at 45 to 130 mg/kg, ip for 16 consecutive days; format: organism-based; settings: in vivo
[19] = Aqueous solubility in pH 7.4 PBS buffer at 1 mg sonicated for 24 hrs and incubated under unstirred condition for 24 hrs by HPLC method; format: physicochemical
A549 [20] = experiment: Induction of apoptosis in human A549 cells assessed as reduction in Bcl2 protein expression after 48 hrs by Western blot method; format: functional, cell-based; how it was run: as §1
A549 [21] = experiment: Induction of apoptosis in human A549 cells assessed as caspase-3 cleavage after 48 hrs by Western blot method; format: functional, cell-based; how it was run: as §1
Histone deacetylase 1 [22] = target: T1, Histone deacetylase 1; experiment: Inhibition of HDAC1 in human A549 cells assessed as increase in acetylated-histone H3 level at 1 to 5 uM after 48 hrs by Western blot method; format: cell-based
Histone deacetylase 1 [23] = target: T1, Histone deacetylase 1; experiment: Inhibition of HDAC1 in human A549 cells assessed as increase in acetylated histone-H3 level at 0.1 to 1 uM after 24 hrs by immunofluorescence assay; format: cell-based
T47D = experiment: Induction of apoptosis in human T47D cells assessed as live cells at 5 uM after 48 hrs by annexin V-FITC/propidium iodide staining based flow cytometry (reference value: 85.3%); format: functional
A549 [24] = experiment: Induction of apoptosis in human A549 cells assessed as necrotic cells at 5 uM after 48 hrs by annexin V-FITC/propidium iodide staining based flow cytometry (reference value: […]%); format: functional
[25] = MRT (0 to infinity) in Sprague-Dawley rat at 20 mg/kg, po administered as single dose by HPLC analysis; format: ADME, organism-based; settings: in vivo

Question: Which IC50 (Aurora-C/INCENP) does the source give for `CN(C)C(=O)c1cc2cnc(Nc3ccc(NC(=O)CCCCCCC(=O)NO)cc3)nc2n1C1CCCC1` here?
Answer: Its IC50 is 22 nM.

Question: What about the Activity (MDA-MB-231 [1]) of the same compound?
Answer: The Activity was 1.97%.

Question: And the inhibition (CDK4/CDK9 (Homo sapiens))?
Answer: The inhibition was “Active”.

Question: What about the Activity (Hep 3B2 [2]) of the same compound?
Answer: The Activity was “Active”.

Question: What about the Activity (A549 [3]) of the same compound?
Answer: Its Activity is 90.9%.

Question: And the solubility [4]?
Answer: Its solubility is “Insoluble”.

Question: What about the IC50 (CDK9/cyclin T1) of the same compound?
Answer: The IC50 was 9 nM.

Question: What about the Activity (HepG2 [5]) of the same compound?
Answer: Its Activity is 9.32%.

Question: And the Activity (NCI-H460 [6])?
Answer: Its Activity is 1.25%.

Question: And the inhibition in vivo at 130 mg/kg (4T1)?
Answer: Its inhibition in vivo at 130 mg/kg is 79.3%.

Question: And the “Vdss(app)” value (Rattus norvegicus)?
Answer: The value was 119.94 L/kg.

Question: And the Activity (Hep 3B2 [7])?
Answer: Its Activity is 81%.

Question: And the Activity (MDA-MB-231 [8])?
Answer: The Activity was 1.21%.

Question: And the Activity (NCI-H460 [9])?
Answer: Its Activity is 3.88%.

Question: What about the AUC(0-inf) [10] of the same compound?
Answer: Its AUC(0-inf) is 2130 ng·h/mL.

Question: What about the Activity (A549 [11]) of the same compound?
Answer: The Activity was “Active”.

Question: And the Activity (Hep 3B2 [12])?
Answer: The Activity was 10.4%.

Question: What about the inhibition (Histone deacetylase 1 [13]) of the same compound?
Answer: Its inhibition is “Active”.

Question: And the Activity (HepG2 [14])?
Answer: The Activity was “Active”.

Question: What about the Activity (NCI-H460 [15]) of the same compound?
Answer: The Activity was “Active”.

Question: What about the Activity (MDA-MB-231 [16]) of the same compound?
Answer: Its Activity is 0.78%.

Question: And the Activity (HepG2 [17])?
Answer: Its Activity is 87.4%.

Question: And the Activity (NCI-H460 [18])?
Answer: The Activity was 1.82%.

Question: And the Activity (Mus musculus)?
Answer: Its Activity is “Non-Toxic”.

Question: What about the solubility at 24 h [19] of the same compound?
Answer: Its solubility at 24 h is 0.35 µg/mL (≈ 0.653 µM).

Question: What about the Activity (A549 [20]) of the same compound?
Answer: Its Activity is “Active”.

Question: And the Activity (A549 [21])?
Answer: Its Activity is “Active”.

Question: What about the inhibition (Histone deacetylase 1 [22]) of the same compound?
Answer: The inhibition was “Active”.

Question: And the inhibition (Histone deacetylase 1 [23])?
Answer: The inhibition was “Active”.

Question: And the Activity (T47D)?
Answer: Its Activity is 76.5%.

Question: And the Activity (A549 [24])?
Answer: The Activity was 4.16%.

Question: What about the MRT inf [25] of the same compound?
Answer: Its MRT inf is 20.3 h.
